Measured values taken from ChEMBL document CHEMBL1143126, “Synthesis, cytotoxic evaluation, and DNA binding of novel thiazolo[5,4-b]quinoline derivatives” (Bioorg Med Chem, 2008).

Legend:
DNA [1] = assay: Displacement of ethidium bromide from calf thymus DNA; format: nucleic-acid assay; details: Bos taurus
How it was run: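 Fluorescence quenching of the DNA–ethidium bromide complex in Tris–HCl pH 7.4 with 0.15 M NaCl and ethidium bromide. Emission read at 584 nm with excitation at 546 nm, corrected for dilution. Precipitation was monitored by 600 nm light scatter at 90°. Qmax is the maximum quenching; Q50 is the concentration giving 50% quenching. Means of three experiments, SD.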

[2] = Antiproliferative activity against human C33 cells after 72 hrs by MTT assay; format: functional, cell-based; details: C33, 72 h
How it was run: (§1)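 Cells seeded at 4.5–5.0 · 10⁴ cells/ml/well in 24-well plates, then incubated with or without compounds added in DMSO. After 72 h, MTT in PBS pH 7.2 was added. Formazan was dissolved in DMSO and the plates centrifuged, then absorbance was read at 540 nm. % growth inhibition = (1 − treated/untreated absorbance) × 100.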

DNA [3] = assay: Ratio of Qmax for calf thymus DNA to Q50 for calf thymus DNA; format: nucleic-acid assay; details: Bos taurus
How it was run: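 Efficiency index calculated as Qmax/Q50 from ethidium displacement titrations (Tris–HCl pH 7.4, 0.15 M NaCl). Compounds were added serially from DMSO stocks (DMSO ≤8%), and quenching was read at 584 nm with 546 nm excitation. Qmax is the maximum quenching; Q50 is the concentration for 50% quenching of bound ethidium.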

K562 = assay: Antiproliferative activity against human K562 cells after 72 hrs by MTT assay; format: functional, cell-based; details: K562, 72 h; how it was run: as §1
HeLa = assay: Antiproliferative activity against human HeLa cells after 72 hrs by MTT assay; format: functional, cell-based; how it was run: as §1
SW480 = assay: Antiproliferative activity against human SW480 cells after 72 hrs by MTT assay; format: functional, cell-based; details: SW480, 72 h; how it was run: as §1
SW-620 = assay: Antiproliferative activity against human SW620 cells after 72 hrs by MTT assay; format: functional, cell-based; details: SW-620, 72 h; how it was run: as §1

Q50 (DNA [1]) | Ratio (DNA [3]) | IC50 (K562) | IC50 (HeLa) | IC50 (SW480) | IC50 (SW-620) | SMILES | IC50 [2]
52.5 µM | 0.46 |  |  |  |  | CCN(CC)CCNc1nc2c(Nc3ccccc3)c3ccccc3nc2s1 | 22.4 µM
3.71 µM | 1.79 | 22.2 µM | 25.3 µM | 66.7 µM | 26.6 µM | COc1cccc(Nc2c3ccccc3nc3sc(SC)nc23)c1 | 75.4 µM
2.19 µM | 0.84 |  | 124 µM | > 200 µM | 146 µM | CSc1nc2c(Nc3ccc(Cl)cc3)c3ccccc3nc2s1 | > 200 µM
11.1 µM | 2.36 | 9.28 µM | 12.9 µM | 19.5 µM | 15.2 µM | CCN(CC)CCNc1nc2c(Cl)c3ccccc3nc2s1 | 9.35 µM
6.96 µM | 1.17 | 143 µM | 176 µM | > 200 µM | > 200 µM | CSc1nc2c(Nc3cccc(N)c3)c3ccccc3nc2s1 | 139 µM
16.6 µM | 1.39 | 12.5 µM | 21.7 µM | 13.6 µM | 19.7 µM | CCN(CC)CCNC(=O)c1cccc(Nc2c3ccccc3nc3sc(SC)nc23)c1 | 19.9 µM
4.18 µM | 2.37 |  |  | 101 µM | 119 µM | CNc1cccc(Nc2c3ccccc3nc3sc(SC)nc23)c1 | 134 µM
9.44 µM | 4.87 | 7.85 µM | 13 µM | 28 µM | 16.9 µM | CCN(CC)CCNc1c2ccccc2nc2sc(SC)nc12 | 9.06 µM
7.36 µM | 6.49 |  |  |  |  | Nc1cc(CO)cc(Nc2c3ccccc3nc3ccccc23)c1 | 
1.29 µM | 2 |  |  | 111 µM | 130 µM | CSc1nc2c(Nc3cccc(Cl)c3)c3ccccc3nc2s1 | 129 µM
11.5 µM | 0.68 | 8.01 µM | 7.75 µM | 28.7 µM | 43.8 µM | CSc1nc2c(Nc3cccc(C#N)c3)c3ccccc3nc2s1 | 15.1 µM
 |  |  |  |  |  | COc1cc(NS(C)(=O)=O)ccc1Nc1c2ccccc2nc2ccccc12 [AMSACRINE] | 8.8 µM
7.64 µM | 2.15 | 173 µM | > 200 µM | 147 µM | 146 µM | CSc1nc2c(Nc3cccc(O)c3)c3ccccc3nc2s1 | 146 µM
18.4 µM | 0.82 | 85.3 µM | > 200 µM | > 200 µM | 154 µM | CSc1nc2c(Nc3cccc(NC(C)=O)c3)c3ccccc3nc2s1 | > 200 µM
22.6 µM | 0.79 | 143 µM | > 200 µM | > 200 µM | 184 µM | CSc1nc2c(Nc3cc(N)cc(CO)c3)c3ccccc3nc2s1 | > 200 µM
 |  | > 200 µM | 152 µM | > 200 µM | 161 µM | CSc1nc2c(Nc3cccc([N+](=O)[O-])c3)c3ccccc3nc2s1 | > 200 µM
0.53 µM | 3.08 |  |  |  |  | CSc1nc2c(Nc3cccc(C(F)(F)F)c3)c3ccccc3nc2s1 | 59.7 µM
14.3 µM | 0.9 | 120 µM | 140 µM | > 200 µM | > 200 µM | CSc1nc2c(Nc3ccc(C#N)cc3)c3ccccc3nc2s1 | > 200 µM
13.6 µM | 0.31 | > 200 µM | > 200 µM | > 200 µM | > 200 µM | CSc1nc2c(Nc3ccccc3)c3ccccc3nc2s1 | 154 µM
9.48 µM | 0.39 | 77.2 µM | > 200 µM | > 200 µM | 111 µM | COc1ccc(Nc2c3ccccc3nc3sc(SC)nc23)cc1 | > 200 µM
